Tests used:
HCT-116 = test: Cytotoxicity against human HCT116 cells after 72 hrs by phosphatase assay; type: functional, cell-based; conditions: HCT-116, 72 h
Summary of the method: (§1)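 Cells diluted to 30,000 cells/mL in DMEM with 10% FBS and seeded into 96-well plates (100 μL per well), then grown 24 h at 37 °C under 5% CO2. Test agents were made as 1 mM DMSO stocks with 10-fold serial dilutions and tested at six concentrations over 0–1,000 nM or 0–10,000 nM, in duplicate, for 72 h. Acid phosphatase read-out: substrate in 0.1 M NaOAc pH 5.5 with 0.1% Triton X-100, 15 min at 37 °C, stopped with NaOH, A405.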

HCT-116/VM46 = test: Cytotoxicity against vinblastine-resistant human HCT116/VM46 cells after 72 hrs by phosphatase assay; type: functional, cell-based; conditions: HCT-116/VM46, 72 h
Summary of the method: as §1, with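 “A405. IC50 is the mean of 4–16 determinations.” for “A405.”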

Structure (SMILES)	IC50 (HCT-116) [µM]	IC50 (HCT-116/VM46) [µM]
CC[C@]1(N=C=S)C[C@H]2CN(CCc3c([nH]c4ccccc34)[C@@](C(=O)OC)(c3cc4c(cc3OC)N(C)[C@H]3[C@@](O)(C(=O)OC)[C@H](OC(C)=O)[C@]5(CC)C=CCN6CC[C@]43[C@@H]65)C2)C1	0.53	
CC[C@]1(OC(=O)N(C)C)C[C@H]2CN(CCc3c([nH]c4ccccc34)[C@@](C(=O)OC)(c3cc4c(cc3OC)N(C)[C@H]3[C@@](O)(C(=O)OC)[C@H](OC(C)=O)[C@]5(CC)C=CCN6CC[C@]43[C@@H]65)C2)C1	4.7	9.1
CC[C@]1(NC(=O)NCc2ccccn2)C[C@H]2CN(CCc3c([nH]c4ccccc34)[C@@](C(=O)OC)(c3cc4c(cc3OC)N(C)[C@H]3[C@@](O)(C(=O)OC)[C@H](OC(C)=O)[C@]5(CC)C=CCN6CC[C@]43[C@@H]65)C2)C1	0.0056	0.67
CC[C@]1(NC(C)=O)C[C@H]2CN(CCc3c([nH]c4ccccc34)[C@@](C(=O)OC)(c3cc4c(cc3OC)N(C)[C@H]3[C@@](O)(C(=O)OC)[C@H](OC(C)=O)[C@]5(CC)C=CCN6CC[C@]43[C@@H]65)C2)C1	0.09	
CC[C@]1(NC=O)C[C@H]2CN(CCc3c([nH]c4ccccc34)[C@@](C(=O)OC)(c3cc4c(cc3OC)N(C)[C@H]3[C@@](O)(C(=O)OC)[C@H](OC(C)=O)[C@]5(CC)C=CCN6CC[C@]43[C@@H]65)C2)C1	0.085	
CCN(CC)C(=O)N[C@@]1(CC)C[C@H]2CN(CCc3c([nH]c4ccccc34)[C@@](C(=O)OC)(c3cc4c(cc3OC)N(C)[C@H]3[C@@](O)(C(=O)OC)[C@H](OC(C)=O)[C@]5(CC)C=CCN6CC[C@]43[C@@H]65)C2)C1	0.0067	0.45
CC[C@]1(NC(=O)Nc2ccc(F)cc2)C[C@H]2CN(CCc3c([nH]c4ccccc34)[C@@](C(=O)OC)(c3cc4c(cc3OC)N(C)[C@H]3[C@@](O)(C(=O)OC)[C@H](OC(C)=O)[C@]5(CC)C=CCN6CC[C@]43[C@@H]65)C2)C1	0.0039	0.4
CC[C@]1(NC(N)=S)C[C@H]2CN(CCc3c([nH]c4ccccc34)[C@@](C(=O)OC)(c3cc4c(cc3OC)N(C)[C@H]3[C@@](O)(C(=O)OC)[C@H](OC(C)=O)[C@]5(CC)C=CCN6CC[C@]43[C@@H]65)C2)C1	0.0077	2
CC[C@]1(NC(=O)NCc2ccco2)C[C@H]2CN(CCc3c([nH]c4ccccc34)[C@@](C(=O)OC)(c3cc4c(cc3OC)N(C)[C@H]3[C@@](O)(C(=O)OC)[C@H](OC(C)=O)[C@]5(CC)C=CCN6CC[C@]43[C@@H]65)C2)C1	0.0051	0.53
CC[C@]1(NC(N)=O)C[C@H]2CN(CCc3c([nH]c4ccccc34)[C@@](C(=O)OC)(c3cc4c(cc3OC)N(C)[C@H]3[C@@](O)(C(=O)OC)[C@H](OC(C)=O)[C@]5(CC)C=CCN6CC[C@]43[C@@H]65)C2)C1	0.0075	4.4
CC[C@]1(NC(=S)N(C)C)C[C@H]2CN(CCc3c([nH]c4ccccc34)[C@@](C(=O)OC)(c3cc4c(cc3OC)N(C)[C@H]3[C@@](O)(C(=O)OC)[C@H](OC(C)=O)[C@]5(CC)C=CCN6CC[C@]43[C@@H]65)C2)C1	0.0087	0.25
CC[C@]1(NC(=O)NCCO)C[C@H]2CN(CCc3c([nH]c4ccccc34)[C@@](C(=O)OC)(c3cc4c(cc3OC)N(C)[C@H]3[C@@](O)(C(=O)OC)[C@H](OC(C)=O)[C@]5(CC)C=CCN6CC[C@]43[C@@H]65)C2)C1	0.0088	> 1
CC[C@]1(N)C[C@H]2CN(CCc3c([nH]c4ccccc34)[C@@](C(=O)OC)(c3cc4c(cc3OC)N(C)[C@H]3[C@@](O)(C(=O)OC)[C@H](OC(C)=O)[C@]5(CC)C=CCN6CC[C@]43[C@@H]65)C2)C1	0.6	> 10
CC[C@]1(NC(=O)Nc2ccc(C(F)(F)F)cc2)C[C@H]2CN(CCc3c([nH]c4ccccc34)[C@@](C(=O)OC)(c3cc4c(cc3OC)N(C)[C@H]3[C@@](O)(C(=O)OC)[C@H](OC(C)=O)[C@]5(CC)C=CCN6CC[C@]43[C@@H]65)C2)C1	0.0071	0.61
CC[C@]1(SC#N)C[C@H]2CN(CCc3c([nH]c4ccccc34)[C@@](C(=O)OC)(c3cc4c(cc3OC)N(C)[C@H]3[C@@](O)(C(=O)OC)[C@H](OC(C)=O)[C@]5(CC)C=CCN6CC[C@]43[C@@H]65)C2)C1	0.55	
CC[C@]1(NC(=O)Nc2ccc(Cl)cc2)C[C@H]2CN(CCc3c([nH]c4ccccc34)[C@@](C(=O)OC)(c3cc4c(cc3OC)N(C)[C@H]3[C@@](O)(C(=O)OC)[C@H](OC(C)=O)[C@]5(CC)C=CCN6CC[C@]43[C@@H]65)C2)C1	0.0067	0.59

Structure (SMILES)	IC50 (HCT-116) [µM]	IC50 (HCT-116/VM46) [µM]
CC[C@]1(NC(=O)Nc2ccc(OC)cc2)C[C@H]2CN(CCc3c([nH]c4ccccc34)[C@@](C(=O)OC)(c3cc4c(cc3OC)N(C)[C@H]3[C@@](O)(C(=O)OC)[C@H](OC(C)=O)[C@]5(CC)C=CCN6CC[C@]43[C@@H]65)C2)C1	0.002	0.23
CC[C@@H]1C[C@H]2CN(CCc3c([nH]c4ccccc34)[C@@](C(=O)OC)(c3cc4c(cc3OC)N(C)[C@H]3[C@@](O)(C(=O)OC)[C@H](OC(C)=O)[C@]5(CC)C=CCN6CC[C@]43[C@@H]65)C2)C1 [ROSEAMINE]	0.06	
CC[C@]1(NC(=S)NCCc2ccc(F)cc2)C[C@H]2CN(CCc3c([nH]c4ccccc34)[C@@](C(=O)OC)(c3cc4c(cc3OC)N(C)[C@H]3[C@@](O)(C(=O)OC)[C@H](OC(C)=O)[C@]5(CC)C=CCN6CC[C@]43[C@@H]65)C2)C1	0.06	0.75
CC[C@]1(NC(=O)Nc2ccccc2)C[C@H]2CN(CCc3c([nH]c4ccccc34)[C@@](C(=O)OC)(c3cc4c(cc3OC)N(C)[C@H]3[C@@](O)(C(=O)OC)[C@H](OC(C)=O)[C@]5(CC)C=CCN6CC[C@]43[C@@H]65)C2)C1	0.0051	0.39
CC[C@]1(N=[N+]=[N-])C[C@H]2CN(CCc3c([nH]c4ccccc34)[C@@](C(=O)OC)(c3cc4c(cc3OC)N(C)[C@H]3[C@@](O)(C(=O)OC)[C@H](OC(C)=O)[C@]5(CC)C=CCN6CC[C@]43[C@@H]65)C2)C1	0.69	
CC[C@]1(NC(=O)OC)C[C@H]2CN(CCc3c([nH]c4ccccc34)[C@@](C(=O)OC)(c3cc4c(cc3OC)N(C)[C@H]3[C@@](O)(C(=O)OC)[C@H](OC(C)=O)[C@]5(CC)C=CCN6CC[C@]43[C@@H]65)C2)C1	0.075	
CCNC(=O)N(C)[C@@]1(CC)C[C@H]2CN(CCc3c([nH]c4ccccc34)[C@@](C(=O)OC)(c3cc4c(cc3OC)N(C)[C@H]3[C@@](O)(C(=O)OC)[C@H](OC(C)=O)[C@]5(CC)C=CCN6CC[C@]43[C@@H]65)C2)C1	0.52	8.5
CC[C@]1(NC(=O)NCCc2ccccc2)C[C@H]2CN(CCc3c([nH]c4ccccc34)[C@@](C(=O)OC)(c3cc4c(cc3OC)N(C)[C@H]3[C@@](O)(C(=O)OC)[C@H](OC(C)=O)[C@]5(CC)C=CCN6CC[C@]43[C@@H]65)C2)C1	0.0063	0.59
CC[C@]1(NC(=O)N2CCOCC2)C[C@H]2CN(CCc3c([nH]c4ccccc34)[C@@](C(=O)OC)(c3cc4c(cc3OC)N(C)[C@H]3[C@@](O)(C(=O)OC)[C@H](OC(C)=O)[C@]5(CC)C=CCN6CC[C@]43[C@@H]65)C2)C1	0.0045	0.36
CC[C@]1(NC)C[C@H]2CN(CCc3c([nH]c4ccccc34)[C@@](C(=O)OC)(c3cc4c(cc3OC)N(C)[C@H]3[C@@](O)(C(=O)OC)[C@H](OC(C)=O)[C@]5(CC)C=CCN6CC[C@]43[C@@H]65)C2)C1	0.06	8.5
CC[C@]1(NC(=O)NC2CCCCC2)C[C@H]2CN(CCc3c([nH]c4ccccc34)[C@@](C(=O)OC)(c3cc4c(cc3OC)N(C)[C@H]3[C@@](O)(C(=O)OC)[C@H](OC(C)=O)[C@]5(CC)C=CCN6CC[C@]43[C@@H]65)C2)C1	0.0054	0.45
CC[C@]1(NC(=S)Nc2ccccc2)C[C@H]2CN(CCc3c([nH]c4ccccc34)[C@@](C(=O)OC)(c3cc4c(cc3OC)N(C)[C@H]3[C@@](O)(C(=O)OC)[C@H](OC(C)=O)[C@]5(CC)C=CCN6CC[C@]43[C@@H]65)C2)C1	0.04	0.65
CC[C@]1(NC(=O)Nc2ccc(C)cc2)C[C@H]2CN(CCc3c([nH]c4ccccc34)[C@@](C(=O)OC)(c3cc4c(cc3OC)N(C)[C@H]3[C@@](O)(C(=O)OC)[C@H](OC(C)=O)[C@]5(CC)C=CCN6CC[C@]43[C@@H]65)C2)C1	0.0048	0.33
CC[C@]1(NC(=O)NC(C)(C)C)C[C@H]2CN(CCc3c([nH]c4ccccc34)[C@@](C(=O)OC)(c3cc4c(cc3OC)N(C)[C@H]3[C@@](O)(C(=O)OC)[C@H](OC(C)=O)[C@]5(CC)C=CCN6CC[C@]43[C@@H]65)C2)C1	0.02	0.67
CC[C@]1(NC(=O)Oc2ccc([N+](=O)[O-])cc2)C[C@H]2CN(CCc3c([nH]c4ccccc34)[C@@](C(=O)OC)(c3cc4c(cc3OC)N(C)[C@H]3[C@@](O)(C(=O)OC)[C@H](OC(C)=O)[C@]5(CC)C=CCN6CC[C@]43[C@@H]65)C2)C1	0.055	

From ChEMBL document CHEMBL2311295 (J Med Chem, 2013)
